Data: ChEMBL document CHEMBL4033714, “Discovery of BI 135585, an in vivo efficacious oxazinanone-based 11β hydroxysteroid dehydrogenase type 1 inhibitor” (Bioorg Med Chem, 2017)
Values after ≈ are worked out from the molar mass of the structure shown.

Assays:
[1] = Aqueous solubility of the compound; format: physicochemical
Procedure, shortened: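 Solubility measured in water, with each compound tested as amorphous material.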

[2] = Partition coefficient, log P of the compound; format: physicochemical; conditions: octanol/water
[3] = Half life in rat liver microsomes; format: ADME, microsome
Cytochrome P450 3A4 = Cytochrome P450 3A4 (Homo sapiens, UniProt P08684); assay: (§1) Inhibition of recombinant CYP3A4 (unknown origin); format: ADME
Cytochrome P450 2D6 = Cytochrome P450 2D6 (Homo sapiens, UniProt P10635); assay: Inhibition of CYP2D6 (unknown origin); format: ADME
[4] = Half life in human liver microsomes; format: ADME, microsome
Cytochrome P450 2C9 = Cytochrome P450 2C9 (Homo sapiens, UniProt P11712); assay: (§2) Inhibition of CYP2C9 (unknown origin); format: ADME
[5] = Half life in cynomolgus monkey liver microsomes; format: ADME, Macaca fascicularis, microsome
Cynomolgus monkey = assay: Dose normalized AUC in iv dosed cynomolgus monkey; format: ADME, organism-based, Macaca fascicularis; conditions: in vivo
hERG = hERG (Homo sapiens, UniProt Q12809); assay: Inhibition of human ERG at 10 uM by patch clamp assay relative to control
[6] = Mean residence time in iv dosed cynomolgus monkey; format: ADME, organism-based, Macaca fascicularis; conditions: in vivo
[7] = Clearance in iv dosed cynomolgus monkey; format: ADME, organism-based, Macaca fascicularis; conditions: in vivo
[8] = Volume of distribution at steady state in iv dosed cynomolgus monkey; format: ADME, organism-based, Macaca fascicularis; conditions: in vivo, read-out: Vdss
[9] = Mean residence time in po dosed cynomolgus monkey; format: ADME, organism-based, Macaca fascicularis; conditions: in vivo
[10] = Oral bioavailability in cynomolgus monkey; format: ADME, organism-based, Macaca fascicularis; conditions: in vivo
CYP3A4 = CYP3A4 (Homo sapiens, UniProt P08684); assay: as §1; format: ADME; conditions: recombinant CYP3A4
CYP2C9 = CYP2C9 (Homo sapiens, UniProt P11712); assay: as §2; format: ADME
[11] = Oral bioavailability in rat; format: ADME, organism-based; conditions: in vivo
[12] = Clearance in iv dosed rat; format: ADME, organism-based; conditions: in vivo
[13] = Mean residence time in iv dosed rat; format: ADME, organism-based; conditions: in vivo
[14] = biological target: Voltage-gated inwardly rectifying potassium channel KCNH2 (Homo sapiens, UniProt Q12809); assay: Inhibition of human ERG
[15] = aqueous medium, read-out: solubility

Cytochrome P450 2D6, sequence (P10635 whole entry): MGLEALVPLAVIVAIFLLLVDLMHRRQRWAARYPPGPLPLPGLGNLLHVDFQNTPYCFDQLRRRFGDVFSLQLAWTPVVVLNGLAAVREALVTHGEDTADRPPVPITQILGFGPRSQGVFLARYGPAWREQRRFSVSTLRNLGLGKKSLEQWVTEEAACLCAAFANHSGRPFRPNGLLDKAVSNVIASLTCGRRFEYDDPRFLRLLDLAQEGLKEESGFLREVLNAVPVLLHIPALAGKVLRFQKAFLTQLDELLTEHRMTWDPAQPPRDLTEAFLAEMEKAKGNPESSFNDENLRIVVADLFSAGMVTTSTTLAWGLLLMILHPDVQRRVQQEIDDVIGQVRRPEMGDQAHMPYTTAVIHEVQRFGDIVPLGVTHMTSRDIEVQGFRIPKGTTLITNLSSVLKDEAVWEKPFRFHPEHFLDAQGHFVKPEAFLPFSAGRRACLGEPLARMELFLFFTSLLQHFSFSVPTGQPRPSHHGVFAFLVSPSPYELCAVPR
Cytochrome P450 2C9, sequence (P11712 whole entry): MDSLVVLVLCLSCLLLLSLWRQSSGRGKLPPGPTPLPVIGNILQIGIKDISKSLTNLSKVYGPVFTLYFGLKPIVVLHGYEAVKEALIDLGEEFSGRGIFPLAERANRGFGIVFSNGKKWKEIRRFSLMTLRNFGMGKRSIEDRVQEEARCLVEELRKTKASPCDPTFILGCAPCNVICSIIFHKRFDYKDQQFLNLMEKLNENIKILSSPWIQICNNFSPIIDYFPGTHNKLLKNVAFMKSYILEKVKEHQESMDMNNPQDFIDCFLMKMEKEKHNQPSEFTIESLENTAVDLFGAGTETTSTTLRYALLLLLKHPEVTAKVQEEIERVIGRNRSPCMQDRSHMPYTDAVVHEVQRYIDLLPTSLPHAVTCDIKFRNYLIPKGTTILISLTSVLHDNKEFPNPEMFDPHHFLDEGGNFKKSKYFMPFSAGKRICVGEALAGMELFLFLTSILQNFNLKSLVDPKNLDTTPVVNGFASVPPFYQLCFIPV
CYP2C9, sequence (P11712 whole entry): as above
hERG, sequence (Q12809 whole entry): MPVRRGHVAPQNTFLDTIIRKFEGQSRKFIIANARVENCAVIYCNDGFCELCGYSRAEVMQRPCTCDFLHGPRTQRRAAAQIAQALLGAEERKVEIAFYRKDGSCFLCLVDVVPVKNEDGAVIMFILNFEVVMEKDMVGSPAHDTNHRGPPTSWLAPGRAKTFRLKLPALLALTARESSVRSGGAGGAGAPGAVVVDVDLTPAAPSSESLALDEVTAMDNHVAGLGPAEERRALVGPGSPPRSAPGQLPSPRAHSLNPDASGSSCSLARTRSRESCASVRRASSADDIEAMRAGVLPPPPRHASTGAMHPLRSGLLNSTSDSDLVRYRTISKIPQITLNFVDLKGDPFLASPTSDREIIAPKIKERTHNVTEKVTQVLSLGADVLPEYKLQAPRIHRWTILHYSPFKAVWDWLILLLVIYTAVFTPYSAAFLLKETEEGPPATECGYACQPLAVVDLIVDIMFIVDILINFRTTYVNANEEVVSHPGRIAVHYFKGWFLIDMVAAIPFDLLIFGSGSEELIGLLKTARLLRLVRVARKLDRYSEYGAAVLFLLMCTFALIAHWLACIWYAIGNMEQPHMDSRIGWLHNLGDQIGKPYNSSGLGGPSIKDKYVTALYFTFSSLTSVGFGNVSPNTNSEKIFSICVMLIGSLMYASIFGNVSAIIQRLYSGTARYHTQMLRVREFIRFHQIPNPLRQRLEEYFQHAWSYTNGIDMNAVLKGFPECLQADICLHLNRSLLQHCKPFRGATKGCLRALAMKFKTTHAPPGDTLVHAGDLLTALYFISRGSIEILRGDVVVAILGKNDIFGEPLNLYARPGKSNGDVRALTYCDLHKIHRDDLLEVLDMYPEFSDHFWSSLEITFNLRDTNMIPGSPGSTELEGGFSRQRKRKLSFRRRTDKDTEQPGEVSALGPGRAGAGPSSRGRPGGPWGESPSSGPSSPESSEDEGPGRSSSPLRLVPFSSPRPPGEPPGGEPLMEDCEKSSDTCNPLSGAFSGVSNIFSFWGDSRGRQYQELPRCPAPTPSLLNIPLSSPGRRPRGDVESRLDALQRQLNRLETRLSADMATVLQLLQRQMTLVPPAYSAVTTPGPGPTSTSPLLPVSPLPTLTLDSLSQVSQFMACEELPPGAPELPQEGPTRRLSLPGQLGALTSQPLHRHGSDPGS
Cytochrome P450 3A4, sequence (P08684 whole entry): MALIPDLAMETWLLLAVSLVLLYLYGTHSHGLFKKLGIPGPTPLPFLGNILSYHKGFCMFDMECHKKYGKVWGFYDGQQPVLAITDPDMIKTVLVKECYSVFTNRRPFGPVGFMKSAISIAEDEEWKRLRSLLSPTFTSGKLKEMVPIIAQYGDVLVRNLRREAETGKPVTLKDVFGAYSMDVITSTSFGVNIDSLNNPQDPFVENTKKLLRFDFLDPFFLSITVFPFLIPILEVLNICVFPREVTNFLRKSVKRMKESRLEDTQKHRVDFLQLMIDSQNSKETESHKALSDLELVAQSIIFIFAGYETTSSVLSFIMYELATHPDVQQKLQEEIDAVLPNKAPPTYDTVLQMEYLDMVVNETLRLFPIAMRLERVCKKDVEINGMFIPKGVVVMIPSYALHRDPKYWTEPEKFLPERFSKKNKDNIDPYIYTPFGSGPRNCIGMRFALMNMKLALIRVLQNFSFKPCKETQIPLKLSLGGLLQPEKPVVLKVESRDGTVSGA
CYP3A4, sequence (P08684 whole entry): as above
Voltage-gated inwardly rectifying potassium channel KCNH2, sequence (Q12809 whole entry): as the sequence (Q12809 whole entry) above

| Compound | half-life [3] | IC50 (Cytochrome P450 3A4) | IC50 (Cytochrome P450 2D6) | half-life [4] | half-life [5] | further results |
| --- | --- | --- | --- | --- | --- | --- |
| C[C@@H](c1ccc(-c2ccc(F)cc2F)cc1)N1CC[C@](CCO)(c2ccc(F)cc2)OC1=O |  |  |  |  |  | solubility ([1]; buffer, BLD = below limit of detection): Bld; logP [2]: 4.2 |
| C[C@@H](c1ccc(Br)cc1)N1CC[C@](CC(C)(C)O)(c2ccc(F)cc2)OC1=O | 53 min | 3.5 µM |  |  |  |  |
| C[C@@H](c1ccc(-c2ccc(=O)n(C)n2)cc1)N1CC[C@](CC(C)(C)O)(c2ccccc2)OC1=O | > 90 min | > 50 µM | > 50 µM | > 90 min | > 45 min | IC50 (Cytochrome P450 2C9): > 50 µM; inhibition at 10 µM (hERG): 50% |
| Cc1cnc(-c2ccc([C@H](C)N3CC[C@](CC(C)(C)O)(c4ccccc4)OC3=O)cc2)cn1 | 16 min | > 50 µM | > 50 µM | > 90 min | 38 min | IC50 (Cytochrome P450 2C9): 33 µM |
| Cc1cc(-c2ccc([C@H](C)N3CC[C@](CC(C)(C)O)(c4ccccc4)OC3=O)cc2)cc(C)n1 | > 45 min |  | > 50 µM | > 45 min | 38 min | IC50 (CYP3A4): > 50 µM |
| C[C@@H](c1ccc(Br)cc1)N1CC[C@](CC(C)(C)C#N)(c2ccc(F)cc2)OC1=O | 20.3 min |  |  |  |  |  |
| C[C@@H](c1ccc(OC(F)(F)F)cc1)N1CC[C@](CCC(N)=O)(c2ccc(F)cc2)OC1=O | > 60 min |  |  |  |  |  |
| Cc1ccc([C@H](C)N2CC[C@](CCC(N)=O)(c3ccc(F)cc3)OC2=O)cc1 | 7.1 min |  |  |  |  |  |
| C[C@@H](c1ccc(-c2ccc(C(N)=O)cn2)cc1)N1CC[C@](CC(C)(C)O)(c2ccccc2)OC1=O | > 45 min |  | > 50 µM | > 90 min | > 45 min | bioavailability [11]: 15%; IC50 (CYP3A4): > 50 µM; IC50 (CYP2C9): > 50 µM |
| C[C@@H](c1ccc(OC(F)F)cc1)N1CC[C@](CCC(N)=O)(c2ccccc2)OC1=O | 50.6 min | > 30 µM |  | > 90 min |  | bioavailability [11]: 51%; clearance [12]: 91 mL/min/kg; MRT [13]: 33 min; solubility [1, 15]: 1500 µg/mL (≈ 3580 µM) |
| C[C@@H](c1ccc(OC(F)F)cc1)N1CC[C@](CC(C)(C)O)(c2ccc(F)cc2)OC1=O | > 60 min | 6.6 µM |  |  |  |  |
| C[C@@H](c1ccc(-c2ccc(C#N)cn2)cc1)N1CC[C@](CC(C)(C)O)(c2ccccc2)OC1=O | > 90 min |  | > 50 µM | > 90 min | > 90 min |  |
| C[C@@H](c1ccc(Br)cc1)N1CC[C@](CCCNS(C)(=O)=O)(c2ccc(F)cc2)OC1=O | 11.4 min |  |  |  |  |  |
| C[C@@H](c1ccc(Br)cc1)N1CC[C@](CCC(N)=O)(c2ccc(F)cc2)OC1=O | 36.1 min | > 30 µM |  | > 90 min |  | bioavailability [11]: 42%; clearance [12]: 49 mL/min/kg; MRT [13]: 72 min; solubility [1, 15]: 300 µg/mL (≈ 668 µM); IC50 [14]: 6.3 µM |
| COc1ccc([C@H](C)N2CC[C@](CCC(N)=O)(c3ccc(F)cc3)OC2=O)cc1 | 9 min |  |  |  |  |  |
| C[C@@H](c1ccc(OC(F)F)cc1)N1CC[C@](CCC(N)=O)(c2ccc(F)cc2)OC1=O | > 60 min | 27 µM |  | > 90 min |  | bioavailability [11]: 77%; clearance [12]: 67 mL/min/kg; MRT [13]: 50.4 min; solubility [1, 15]: 460 µg/mL (≈ 1050 µM); IC50 [14]: 5.3 µM |
| C[C@@H](c1ccc(Br)cc1)N1CC[C@](CCO)(c2ccc(F)cc2)OC1=O | 25 min | > 30 µM |  |  |  |  |
| C[C@@H](c1ccc(OC(F)F)cc1)N1CC[C@](CC(C)(C)O)(c2ccccc2)OC1=O | > 60 min | 10 µM |  | > 90 min |  | bioavailability [11]: 57%; clearance [12]: 23 mL/min/kg; MRT [13]: 50.4 min; solubility [1, 15]: 260 µg/mL (≈ 620 µM) |

Further lines, with some results ahead:

| half-life [3] | IC50 (Cytochrome P450 3A4) | IC50 (Cytochrome P450 2D6) | half-life [4] | half-life [5] | Compound | further results |
| --- | --- | --- | --- | --- | --- | --- |
| > 90 min | 10 µM | > 50 µM | > 90 min | > 45 min | C[C@@H](c1ccc(-c2ccc3ncnn3c2)cc1)N1CC[C@](CC(C)(C)O)(c2ccccc2)OC1=O | IC50 (Cytochrome P450 2C9): > 50 µM |
|  | 10.5 µM |  |  |  | C[C@@H](c1ccc(-c2ccc(=O)n(C)c2)cc1)N1CC[C@](CCCO)(c2ccccc2)OC1=O |  |
| > 90 min |  | > 50 µM | > 90 min | > 90 min | C[C@@H](c1ccc(-c2ccc(=O)n(C)c2)cc1)N1CC[C@](CC(C)(C)O)(c2ccccc2)OC1=O | AUC/dose (Cynomolgus monkey): 1770 nM·h; inhibition at 10 µM (hERG): < 10%; MRT [6]: 162 min; clearance [7]: 11 mL/min/kg; Vd [8]: 1.7 L/kg; MRT [9]: 288 min; bioavailability [10]: 39% |
|  | 23 µM |  |  |  | C[C@@H](c1ccc(-c2ccccn2)cc1)N1CC[C@](CCCO)(c2ccccc2)OC1=O |  |
|  | > 30 µM |  |  |  | COc1ccc(-c2ccc([C@H](C)N3CC[C@](CCCO)(c4ccccc4)OC3=O)cc2)cn1 |  |
|  |  | > 50 µM |  |  | COc1ccc(-c2ccc([C@H](C)N3CC[C@](CC(C)(C)O)(c4ccccc4)OC3=O)cc2)cn1 |  |
|  | 2.1 µM |  |  |  | C[C@@H](c1ccc(-c2cccnc2)cc1)N1CC[C@](CCCO)(c2ccccc2)OC1=O |  |
| > 45 min |  | > 50 µM | > 90 min | > 45 min | Cc1ccc(-c2ccc([C@H](C)N3CC[C@](CC(C)(C)O)(c4ccccc4)OC3=O)cc2)nn1 | AUC/dose (Cynomolgus monkey): 3330 nM·h; IC50 (CYP3A4): > 50 µM; IC50 (CYP2C9): > 50 µM; inhibition at 10 µM (hERG): < 10%; MRT [6]: 288 min; clearance [7]: 5.2 mL/min/kg; Vd [8]: 1.5 L/kg; MRT [9]: 318 min; bioavailability [10]: 70% |
| 13 min | > 30 µM |  |  |  | Cc1cc(-c2ccc([C@H](C)N3CC[C@](CCCO)(c4ccccc4)OC3=O)cc2)cc(C)n1 |  |
|  | 11 µM |  |  |  | C[C@@H](c1ccc(-c2cncc(F)c2)cc1)N1CC[C@](CCCO)(c2ccccc2)OC1=O |  |
| > 45 min |  | > 50 µM | > 45 min | > 45 min | C[C@@H](c1ccc(-c2ccc(F)cn2)cc1)N1CC[C@](CC(C)(C)O)(c2ccccc2)OC1=O |  |
|  | 1.8 µM |  |  |  | C[C@@H](c1ccc(-c2ccncc2)cc1)N1CC[C@](CCCO)(c2ccccc2)OC1=O |  |
| > 90 min |  | > 50 µM | > 90 min | > 90 min | Cc1ncc(-c2ccc([C@H](C)N3CC[C@](CC(C)(C)O)(c4ccccc4)OC3=O)cc2)cn1 | AUC/dose (Cynomolgus monkey): 2070 nM·h; IC50 (CYP3A4): > 50 µM; IC50 (CYP2C9): > 50 µM; inhibition at 10 µM (hERG): 12%; MRT [6]: 210 min; clearance [7]: 8.1 mL/min/kg; Vd [8]: 1.7 L/kg; MRT [9]: 288 min; bioavailability [10]: 96% |
